Data published in ChEMBL document CHEMBL1629494, “New amino acid esters of salicylanilides active against MDR-TB and other microbes” (Eur J Med Chem, 2010).
Converted amounts (≈) assume the structure as drawn.

What was measured:
Assay type in all cases: functional
[1] = Selectivity index, ratio of IC50 for human PBMC to MIC for multidrug-resistant Mycobacterium tuberculosis 357/2005
Method in brief: (§1)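 SI = PBMC IC50 (MTT cytotoxicity) divided by the MIC against the named M. tuberculosis strain. MIC taken after 14 days of incubation at 37 °C by the micromethod.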

[2] = Selectivity index, ratio of IC50 for human PBMC to MIC for multidrug-resistant Mycobacterium tuberculosis 53/2009; method in brief: as §1
[3] = Selectivity index, ratio of IC50 for human PBMC to MIC for multidrug-resistant Mycobacterium tuberculosis 362/1998; method in brief: as §1
[4] = Selectivity index, ratio of IC50 for human PBMC to MIC for multidrug-resistant Mycobacterium tuberculosis 9449/2007; method in brief: as §1
[5] = tested on: Mycobacterium tuberculosis; experiment: Antimycobacterial activity against multidrug-resistant Mycobacterium tuberculosis 357/2005 after 14 days by micromethod; conditions: 357/2005, 336 h
Method in brief: (§2)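 Clinical MDR/XDR M. tuberculosis strains, all resistant to INH, RIF, rifabutine and streptomycin, some with further resistances. Tested by the MIC micromethod across a concentration series descending from 1000.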

[6] = tested on: Mycobacterium tuberculosis; experiment: Antimycobacterial activity against multidrug-resistant Mycobacterium tuberculosis 357/2005 after 21 days by micromethod; conditions: 357/2005, 504 h; method in brief: as §2
[7] = tested on: Mycobacterium tuberculosis; experiment: Antimycobacterial activity against multidrug-resistant Mycobacterium tuberculosis 53/2009 after 14 days by micromethod; conditions: 53/2009, 336 h; method in brief: as §2
[8] = tested on: Mycobacterium tuberculosis; experiment: Antimycobacterial activity against multidrug-resistant Mycobacterium tuberculosis 53/2009 after 21 days by micromethod; conditions: 53/2009, 504 h
Method in brief: (§3)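 MDR M. tuberculosis strains, all resistant to INH, RIF, rifabutine and streptomycin (9449/2007 to these four). Micromethod with compounds added as DMSO solutions in a twofold series from 1000 μmol/L downward; lowest level used 1 μmol/L. Incubated at 37 °C and read at 14 and 21 days; MIC is the lowest concentration giving growth inhibition.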

[9] = tested on: Mycobacterium tuberculosis; experiment: Antimycobacterial activity against extensively drug resistant Mycobacterium tuberculosis Praha 1 after 14 days by micromethod; conditions: Praha 1, 336 h; method in brief: as §2
[10] = tested on: Mycobacterium tuberculosis; experiment: Antimycobacterial activity against extensively drug resistant Mycobacterium tuberculosis Praha 1 after 21 days by micromethod; conditions: Praha 1, 504 h; method in brief: as §2
[11] = tested on: Mycobacterium tuberculosis; experiment: Antimycobacterial activity against extensively drug resistant Mycobacterium tuberculosis Praha 131 after 14 days by micromethod; conditions: Praha 131, 336 h; method in brief: as §2
[12] = tested on: Mycobacterium tuberculosis; experiment: Antimycobacterial activity against extensively drug resistant Mycobacterium tuberculosis Praha 131 after 21 days by micromethod; conditions: Praha 131, 504 h; method in brief: as §2
[13] = tested on: Mycobacterium tuberculosis; experiment: Antimycobacterial activity against multidrug-resistant Mycobacterium tuberculosis 362/1998 after 14 days by micromethod; conditions: 362/199, 336 h; method in brief: as §2
[14] = tested on: Mycobacterium tuberculosis; experiment: Antimycobacterial activity against multidrug-resistant Mycobacterium tuberculosis 362/1998 after 21 days by micromethod; conditions: 362/1998, 504 h; method in brief: as §2
[15] = tested on: Mycobacterium tuberculosis; experiment: Antimycobacterial activity against multidrug-resistant Mycobacterium tuberculosis 9449/2007 after 14 days by micromethod; conditions: 9449/2007, 336 h; method in brief: as §3
[16] = tested on: Mycobacterium tuberculosis; experiment: Antimycobacterial activity against multidrug-resistant Mycobacterium tuberculosis 9449/2007 after 21 days by micromethod; conditions: 9449/2007, 504 h; method in brief: as §3

Structure (SMILES) | Selectivity Index [1] | Selectivity Index [2] | Selectivity Index [3] | Selectivity Index [4] | MIC [5] [µM] | MIC [6] [µM] | MIC [7] [µM] | MIC [8] [µM] | MIC [9] [µM] | MIC [10] [µM] | MIC [11] [µM] | MIC [12] [µM] | MIC [13] [µM] | MIC [14] [µM] | MIC [15] [µM] | MIC [16] [µM]
CC(=O)N[C@@H](Cc1ccccc1)C(=O)Oc1ccc(Cl)cc1C(=O)Nc1ccc(Cl)c(Cl)c1 | 22 | 22 | 22 | 22 | 2 (≈ 1.01 µg/mL) | 2 (≈ 1.01 µg/mL) | 1 (≈ 0.506 µg/mL) | 2 (≈ 1.01 µg/mL) | 1 (≈ 0.506 µg/mL) | 2 (≈ 1.01 µg/mL) | 2 (≈ 1.01 µg/mL) | 2 (≈ 1.01 µg/mL) | 1 (≈ 0.506 µg/mL) | 2 (≈ 1.01 µg/mL) | 2 (≈ 1.01 µg/mL) | 4 (≈ 2.02 µg/mL)
CC(=O)N[C@@H](Cc1ccccc1)C(=O)Oc1ccc(Cl)cc1C(=O)Nc1ccc(C(F)(F)F)cc1 | 6.1 | 6.1 | 6.1 | 6.1 | 1 (≈ 0.505 µg/mL) | 2 (≈ 1.01 µg/mL) | 1 (≈ 0.505 µg/mL) | 1 (≈ 0.505 µg/mL) | 1 (≈ 0.505 µg/mL) | 2 (≈ 1.01 µg/mL) | 1 (≈ 0.505 µg/mL) | 2 (≈ 1.01 µg/mL) | 1 (≈ 0.505 µg/mL) | 1 (≈ 0.505 µg/mL) | 2 (≈ 1.01 µg/mL) | 2 (≈ 1.01 µg/mL)
CC(=O)N[C@@H](Cc1ccccc1)C(=O)Oc1ccc(Br)cc1C(=O)Nc1ccc(C(F)(F)F)cc1 | 24.1 | 24.1 | 24.1 | 24.1 | 2 (≈ 1.1 µg/mL) | 2 (≈ 1.1 µg/mL) | 1 (≈ 0.549 µg/mL) | 2 (≈ 1.1 µg/mL) | 1 (≈ 0.549 µg/mL) | 2 (≈ 1.1 µg/mL) | 2 (≈ 1.1 µg/mL) | 2 (≈ 1.1 µg/mL) | 1 (≈ 0.549 µg/mL) | 1 (≈ 0.549 µg/mL) | 1 (≈ 0.549 µg/mL) | 2 (≈ 1.1 µg/mL)
NNC(=O)c1ccncc1 [ISONIAZID] |  |  |  |  | 14.6 (≈ 2 µg/mL) | 14.6 (≈ 2 µg/mL) | 14.6 (≈ 2 µg/mL) | 14.6 (≈ 2 µg/mL) | 14.6 (≈ 2 µg/mL) | 14.6 (≈ 2 µg/mL) | 14.6 (≈ 2 µg/mL) | 14.6 (≈ 2 µg/mL) | 14.6 (≈ 2 µg/mL) | 14.6 (≈ 2 µg/mL) | 58.3 (≈ 8 µg/mL) | 58.3 (≈ 8 µg/mL)
